CSC inhib: cancer stem cell viability inhibitors, primary screen, luminescence. AID 2717, 2010. cancer stem cell-like cells viability. 1.1% of 300,000 active. inhibition, % at 7.5 µM; in the data active means inhibition above about 75%; inconclusive means no clear call, values can overlap the other calls; tested in HMLE shEcad cells
SKKanGAS inh: S. pyogenes SKKanGAS growth inhibitors in kanamycin, primary screen, streptokinase expression inhibitor project, SKKanGAS strain, BacTiter-Glo luminescence; 6 h; inhibition, % at 7.5 µM; 1.3% of 300,000 active; AID 1662, 2009;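 active means mean replicate score, as percent of positive control median, at least 50; inconclusive means mean below 50 but one replicate at or above 50; inactive means mean and every replicate below 50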;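 further: strain carries kanamycin resistance gene driven by streptokinase promoter and grows in 40 µg/ml kanamycin; loss of luminescence reflects streptokinase promoter inhibition or plain growth inhibition; 0% = median of DMSO wells and 100% = positive control at its reference dose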
Mdm2 MdmX PPI: inhibitors of human Mdm2-MdmX association, primary screen, cell-based, luminescence, split luciferase, SaOS-2, uHTS; Protein Mdm4 (Homo sapiens) + E3 ubiquitin-protein ligase Mdm2 (Homo sapiens), …; SaOS-2 split-luciferase Mdm2/MdmX complementation; inhibition, % at 8 µM; 3% of 330,000 active; AID 485346, 2010;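 active means inhibition of at least 50% at 8 µM in the primary screen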
T cruzi inh: inhibitors of intracellular T. cruzi growth, primary screen, luminescence, NIH3T3 host cells | T. cruzi beta-gal in NIH3T3, 90 h | AID 1885, 2009 | 1.4% of 300,000 active | inhibition, % (test concentration not listed);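 active means mean inhibition across valid replicates above about 55%, limit read from the data; inconclusive means mean below that limit but half or more replicates reach it; inactive means mean below it, under half of replicates reach it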;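 further: signal also drops with host cell toxicity which is not excluded here; 0% = plate median of DMSO wells and 100% = zero luminescence signal; higher percent means less beta-gal luminescence so fewer parasites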
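Material: NIH/3T3 host cells with β-galactosidase reporter T. cruzi; Input: 5,000 host fibroblasts per well; Medium: DMEM, 2% fetal bovine serum; Compound: 50 nL DMSO compound solution per well; Schedule: 3 h host attachment, then at least 90 h co-culture; Detection: luminescent β-galactosidase signal after 60 min lysis.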
aSyn UTR inh: MLPCN primary screen, SNCA 5' untranslated region | inhibition, % (tested at 7.5 µM) | alpha-synuclein 5'UTR reporter, inhibitor activity | 0.82% of 300,000 active; in the data active means inhibition above about 60%; inconclusive means no clear call, values can overlap the other calls;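 further: H4 neuroglioblastoma cells stably carrying SNCA 5'UTR luciferase fusion; 0% = DMSO wells and 100% = positive control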
* marks the source's active call; other numbers are inactive results; u = inconclusive; x = no result given. This is a sample that favours compounds with a hit; in the whole collection about 5.4% have one here.

SMILES | CSC inhib | SKKanGAS inh | Mdm2 MdmX PPI | T cruzi inh | aSyn UTR inh
O=C(CCc1ccccc1)NNC(=O)c1ccc(Cl)cc1 | -14 | -2 | 21 | 0 | -2
COC(=O)/C=C/c1ccccc1S(=O)(=O)N(Cc1ccccc1)Cc1ccco1 | 62 | 5 | 37 | -11 | 89*
O=c1c(O)c(-c2cccs2)oc2ccc(Cl)cc12 | 61 | 66* | 29 | 7 | -75
CC(=O)c1cccc(NC(=O)CN2C(=O)NC(C)(c3ccc4c(c3)OCCCO4)C2=O)c1 (configuration not stated) | 13 | x | -6 | x | x
Cc1[nH]c2ccccc2c(=O)c1CN1CCCCC1 | -18 | 0 | -6 | -5 | 3
CCCN1CCc2c(sc(NC(=O)c3ccc(S(=O)(=O)N(C)c4ccccc4)cc3)c2C(=O)NC)C1 | 78* | 15 | 28 | 35 | -26
COc1ccc2[nH]c3nc(SCc4nnc(-c5ccccc5)o4)nnc3c2c1 | 6 | 13 | 10 | -12 | -37
COc1ccc(N2CCN(C(=O)c3ccc(COc4ccc([N+](=O)[O-])cc4)o3)CC2)cc1 | x | 1 | 35 | 19 | 22
COc1ccc(C(=O)N/C(=C\c2ccccc2)C(=O)NCc2cccnc2)cc1 | x | 2 | 16 | -3 | 6
CC1CC(C)CN(S(=O)(=O)c2ccc(C(=O)NCCCn3ccnc3)cc2)C1 (configuration not stated) | 101* | 1 | 0 | 29 | 98*
Cc1ccc(-n2c(N)cc(=O)nc2SCC(=O)NC2CCCCC2)cc1C | -9 | 31 | 12 | -2 | -9
CC(/C=C1\SC(=S)N(NS(=O)(=O)c2ccccc2)C1=O)=C\c1ccccc1 | 22 | 57* | 20 | -7 | -14
CN1Cc2c(N3CCOCC3)nc(SCc3ccccc3)c(C#N)c2CC1(C)C | x | -2 | 3 | 58* | 36
CC12CCC(C(=O)Nc3cccc(Cl)c3Cl)([C@H](Br)C1=O)C2(C)C (some centres not stated) | 54 | 54* | 19 | 4 | 11
CCOC(=O)N1CCN(c2c(NCc3ccccc3Cl)c(=O)c2=O)CC1 | 9 | 5 | 5 | -8 | 12
Cc1ccc(S(=O)(=O)N(C)C)cc1NC(=O)COC(=O)c1ccc2ccccc2n1 | x | x | 11 | x | x
CCCc1ccc(Oc2coc3cc(OCC(=O)Nc4ccccc4C)ccc3c2=O)cc1 | 9 | 2 | 9 | -12 | 38
CCOc1ccc(-n2c(O)c(/C=N/NC(=O)C3COc4ccccc4O3)c3ccccc3c2=O)cc1 (configuration not stated) | -10 | 73* | 30 | 6 | -4
Cc1ccc(C(=O)NNC2=Nc3cccc4cccc2c34)cc1 | 14 | 58* | 43 | 15 | 58
CCOC(=O)c1ccc(Oc2cn[nH]c2-c2ccc(OCC(=O)NN)cc2O)cc1 | 15 | 99* | 10 | -11 | 0
Cc1ccc2c(=O)c(CN3CCCCCC3)c(C)[nH]c2c1C | -10 | -1 | 3 | 16 | 1
CC(=O)N(O)CCCCCNC(=O)CCC(=O)N(O)CCCCCNC(=O)CCC(=O)N(O)CCCCCN | 19 | -4 | 24 | -6 | 75*
CN1/C(=C/c2cccc[n+]2CCO)Sc2ccccc21 | -9 | 3 | 1 | -3 | -1
Cc1ccc(C(=O)NC(=C(Cl)Cl)S(=O)(=O)c2ccc(C)cc2)cc1 | 96* | 9 | 27 | -2 | -72
CCCCN(C(=O)Nc1ccc(OCC)cc1)C1CCN(C(C)=O)CC1 | x | -11 | 0 | -11 | 17
SMILES | CSC inhib | SKKanGAS inh | Mdm2 MdmX PPI | T cruzi inh | aSyn UTR inh
CCc1nnc(SCC(=O)Nc2ccc(F)cc2)o1 | -20 | -3 | -1 | 0 | -11
Nc1nn2cc(-c3ccc(Br)cc3)nc2c2ccccc12 | x | 25 | -121 | 18 | -165
CCN1C[C@@H]2[C@@H]3C(=O)N(C)C(=O)[C@@H]3[C@](CC)(C1=O)N2C(=O)c1ccc(C(C)(C)C)cc1 | x | x | -3 | x | x
O=C(O)c1cc([N+](=O)[O-])ccc1N1CCCCC1 | -7 | -6 | -18 | -17 | 10
CCC(=O)c1ccc(OCC(=O)NCCc2ccccn2)cc1 | -6 | -4 | 4 | -7 | 3
c1ccc(-c2nnc(-c3c[nH]c4ccccc34)nc2-c2ccccc2)cc1 | -8 | 65* | 37 | 31 | 5
COc1ccc(N(C(=O)CCl)C(C(=O)NCCc2ccccc2)c2cccs2)cc1Cl (configuration not stated) | 109* | -4 | x | 63* | 16
O=C(N/N=C/c1ccccc1)c1ccc(CN2C(=O)c3cccc4cccc2c34)cc1 | 49 | 13 | 8 | 13 | 9
CCN1CCN(CCOc2cccc(Cl)c2Cl)CC1 | 8 | -6 | -21 | 78* | 10
Cc1cc(C)c2[nH]c(O)c(N=Nc3ccc(C(=O)O)cc3)c2c1 | -5 | 74* | 9 | -15 | 5
N[C@@H](C(=O)N[C@@H]1C(=O)N2C(C(=O)O)=C(Cl)CS[C@H]12)c1ccccc1 | -19 | 105* | 16 | -10 | 0
Cc1noc(C)c1S(=O)(=O)Nc1ccc2c(c1)CC(=O)N([C@H](C)CO)C[C@H](C)[C@H](CN(C)S(=O)(=O)c1ccc(F)cc1)O2 | x | x | 18 | x | x
COc1ccc(OC)c(S(=O)(=O)Oc2ccc(N)c3ccccc23)c1 | 30 | 10 | 9 | 26 | 37
CCc1cccc2c(C(=O)CN3C(=O)NC(C)(c4cccc5ccccc45)C3=O)c[nH]c12 (configuration not stated) | 104* | 36 | 40 | 66* | -28
CCOc1ccc(C(=O)N[C@H](C(=O)Nc2cccc(S(=O)(=O)N3CCOCC3)c2)C(C)C)cc1 | x | x | 19 | x | x
O=C(Cn1cnc([N+](=O)[O-])n1)N/N=C/c1ccc2ccccc2c1 | -3 | -2 | 12 | 62* | 6
COc1cccc2cc(-c3nc4ccccc4[nH]3)c(=O)oc12 | -1 | -2 | -79 | 0 | -157
O=C(Nc1nnc(C2=COCCO2)o1)c1ccc(Cc2ccccc2)cc1 | 24 | 93* | 17 | -14 | -3
Clc1cc2cccnc2c2ccccc12 | 5 | -2 | 4 | -15 | 7

Bioassay records: PubChem BioAssay, several laboratories
